In ChEMBL document CHEMBL1944635, “Synthesis and evaluation of debromohymenialdisine-derived Chk2 inhibitors” (Bioorg Med Chem, 2012):

Experiments:
[1] = molecular target: T1, Serine/threonine-protein kinase Chk1 (Homo sapiens, UniProt O14757); experiment: Inhibition of human CHK1 using STK1 as substrate after 10 mins by HTRF assay
T1 sequence (O14757 whole entry): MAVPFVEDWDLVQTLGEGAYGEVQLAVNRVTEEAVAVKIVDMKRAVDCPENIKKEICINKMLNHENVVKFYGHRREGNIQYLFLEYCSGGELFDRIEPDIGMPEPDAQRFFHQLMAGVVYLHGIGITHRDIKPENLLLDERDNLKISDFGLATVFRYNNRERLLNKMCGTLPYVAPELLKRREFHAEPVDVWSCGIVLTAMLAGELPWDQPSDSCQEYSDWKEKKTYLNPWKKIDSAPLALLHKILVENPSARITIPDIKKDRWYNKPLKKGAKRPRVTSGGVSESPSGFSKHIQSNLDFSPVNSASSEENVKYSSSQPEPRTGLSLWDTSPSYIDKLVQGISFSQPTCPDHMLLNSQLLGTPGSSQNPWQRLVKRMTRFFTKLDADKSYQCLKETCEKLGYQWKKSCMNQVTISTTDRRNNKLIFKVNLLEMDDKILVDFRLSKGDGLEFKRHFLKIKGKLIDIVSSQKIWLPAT
Procedure, shortened: (§1)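 Human Chk1 or Chk2 was incubated with test agent over a concentration range (final DMSO 0.2%) and STK1 substrate (50 nM for Chk1, 1 µM for Chk2) in 50 mM HEPES pH 7.0 with 5 mM MgCl2 and 1 mM DTT. The reaction was started with 100 µM ATP and ran 10 min at 30 °C. It was stopped with EDTA containing Sa-XL665 and Eu(K) antibody, then held 1 h at room temperature. TR-FRET 665/620 ratio was read, minus the negative control. IC50s are means of at least three independent experiments, each in duplicate.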

Homo sapiens = organism: Homo sapiens; experiment: Selectivity ratio of IC50 for human CHK1 to IC50 for human CHK2
[2] = molecular target: Serine/threonine-protein kinase Chk2 (Homo sapiens, UniProt O96017); experiment: Inhibition of human Chk2 using STK1 as substrate after 10 mins by HTRF assay; procedure, shortened: as §1
Chain of Serine/threonine-protein kinase Chk2 (O96017 whole entry): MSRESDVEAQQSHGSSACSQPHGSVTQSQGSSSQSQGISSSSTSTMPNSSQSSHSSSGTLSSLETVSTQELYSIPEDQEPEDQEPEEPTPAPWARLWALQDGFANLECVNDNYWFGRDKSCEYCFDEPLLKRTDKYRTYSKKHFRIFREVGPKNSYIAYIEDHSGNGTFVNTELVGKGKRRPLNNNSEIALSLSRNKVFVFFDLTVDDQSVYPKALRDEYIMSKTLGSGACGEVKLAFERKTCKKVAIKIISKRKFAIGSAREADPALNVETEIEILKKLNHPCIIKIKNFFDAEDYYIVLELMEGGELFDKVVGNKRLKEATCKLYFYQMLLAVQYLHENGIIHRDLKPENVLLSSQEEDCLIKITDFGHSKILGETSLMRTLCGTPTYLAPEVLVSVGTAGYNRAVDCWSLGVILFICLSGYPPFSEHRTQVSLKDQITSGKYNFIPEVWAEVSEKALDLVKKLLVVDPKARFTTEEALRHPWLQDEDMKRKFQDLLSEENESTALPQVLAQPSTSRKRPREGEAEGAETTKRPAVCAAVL

SMILES	IC50 [1]	Ratio IC50 (Homo sapiens)	IC50 [2]
Nc1nc(C2=C3C(=Nc4ccccc43)C(=O)NCC2)c(O)[nH]1	234 nM	29	
CCOC(=O)CCNC1=NC(=O)/C(=C2\CCNC(=O)c3[nH]c(-c4ccccc4)cc32)N1	> 10000 nM	> 36	277 nM
COc1ccc(-c2cc3c([nH]2)C(=O)NCC/C3=C2/NC(N)=NC2=O)cc1	867 nM	62	14 nM
O=C1N=C(NC2CCCCC2)N/C1=C1/CCNC(=O)c2[nH]c(-c3ccccc3)cc21	> 10000 nM	> 7	1530 nM
CCCNC1=NC(=O)/C(=C2\CCNC(=O)c3[nH]c(-c4ccccc4)cc32)N1	> 10000 nM	> 64	156 nM
COc1ccc(CNC2=NC(=O)/C(=C3\CCNC(=O)c4[nH]c(-c5ccccc5)cc43)N2)cc1	> 10000 nM	> 17	588 nM
COc1ccc(-c2cc3c([nH]2)C(=O)NCC/C3=C2/NC(N)=NC2=O)cc1OC	1550 nM	111	14 nM
NC1=N/C(=C2/CCNC(=O)c3[nH]ccc32)C(=O)N1		4	
CNC1=NC(=O)/C(=C2\CCNC(=O)c3[nH]c(-c4ccccc4)cc32)N1	6560 nM	38	171 nM
NC1=NC(=O)/C(=C2\CCNC(=O)c3[nH]c(-c4ccccc4)cc32)N1	1310 nM	66	20 nM
O=C1N=C(NCc2ccccc2)N/C1=C1/CCNC(=O)c2[nH]c(-c3ccccc3)cc21	905 nM	32	28 nM
